{"source": "paper PMC4936951", "about": "(Molecular pharmaceutics, 2016)", "key": {"HCT 116/δOR cells": {"system": "HCT 116/δOR cells", "type": "cell-based, human", "outline": "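HCT 116/δOR cells (DMEM/F12, 10% calf serum, 1% pen/strep) on glass-bottom dishes, PBS-rinsed, exposed to 2.5 nM agent in Fluorobrite DMEM at 37°C, 5% CO2. Imaged every 30 s for 15 min; then rinsed and imaged in fresh medium, 4 fields every 10 min to 24 h (40× oil, Cy5, 1.5 s). Per-cell ROI intensity×area gave cytoplasm and membrane (total minus cytoplasm) fluorescence; 11–25 cells/day, three days.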"}, "[1]": {"system": "δOR+ (HCT 116/δOR) and δOR− (HCT 116) tumor xenografts", "assay": "Dose determination by in vivo fluorescence imaging of bilateral tumor xenografts", "set-up": "species or system nu/nu mice", "conditions": "50 nmol/kg i.v., 24 h post-administration", "outline": "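Female nu/nu mice received 8×10^6 cells, HCT 116 in the left flank and HCT 116/δOR in the right, and were imaged after 1 week. Dose given by tail-vein i.v. injection. Animals imaged immediately to confirm injection, then at 24 h, on an IVIS 200. Agent stored in dark aliquots at −80°C; animals kept in a dark chamber. Autofluorescence ratio taken from radiance in identical ROIs on background-subtracted Cy5 and autofluorescence images.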"}, "[2]": {"system": "δOR+ (HCT 116/δOR) and δOR− (HCT 116) tumor xenografts", "type": "in vivo, athymic nude female mice", "conditions": "for Rate of uptake, Slope × 10^7 / Rate of clearance, Slope × 10^7: linear regression, n=5", "outline": "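Athymic nude female mice carried bilateral xenografts of 8×10^6 HCT 116 (left) and HCT 116/δOR (right) cells, grown to mean 500 mm3 by caliper (length×width²/2). Single i.v. dose of 4.5 nmol/kg. IVIS 200 Cy5 imaging at 3, 9, 15, 30, 45 min and 1.5, 3, 6, 12, 18, 24, 48, 72, 96, 168 h. Readout after background subtraction and pre-injection autofluorescence correction: ROI mean surface radiance in efficiency units.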"}, "[3]": {"system": "tumors and organs (spleen, pancreas, liver, kidneys, GI tract, heart, lungs)", "assay": "Ex vivo biodistribution by fluorescence imaging of excised tumors and organs", "type": "in vivo, mice", "conditions": "4.5 nmol/kg", "outline": "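Separate group of bilateral HCT 116 / HCT 116/δOR xenograft mice given 4.5 nmol/kg. At 0, 7.5 min, 15 min, 45 min, 3 h, 6 h, 24 h and 48 h: imaged in vivo, then euthanized. Tumors, spleen, pancreas, liver, kidneys, GI tract, heart and lungs excised and fluorescence-imaged ex vivo. Animals kept in low light after dosing.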"}, "[4]": {"system": "HCT 116/δOR (positive) and HCT 116/RFP (negative) DWC tumors", "assay": "Intravital confocal microscopy in dorsal skinfold window chamber", "type": "in vivo, mouse", "outline": "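Dorsal skinfold window chamber mice carrying HCT 116/δOR or HCT 116/RFP tumors received 45 nmol/kg via tail vein. Confocal imaging with 25× lens, 3570 pixels/min: continuous for 30 min, including 1, 1.5, 2 and 5 min frames, then further time points up to 24 h. Mean intensity ROIs placed in the vessel interior, in adjacent tumor tissue, and over tumor across time.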"}, "δ-opioid receptor": {"target": "δ-opioid receptor", "conditions": "read-out: Ki (binding affinity); δ-opioid receptor antagonist; cited from earlier work"}, "[5]": {"conditions": "45 nmol/kg via tail vein, δOR negative tumor vessel"}}, "note": "Where “and” joins values, the source holds several entries; their conditions need not be identical. Identical values can stand only once. Like-named read-outs stand apart in the source and are kept apart here."}
{"substance": "Dmt-Tic-Lys(Cy5)-OH [Dmt-Tic-Cy5]", "values": [{"measurement": "maximum ratio of fluorescence inside (cytoplasm)/outside (cell membrane)", "setting": "HCT 116/δOR cells; 2.5 nM", "value": 1.69}, {"measurement": "time to observed cell-surface labeling after addition of ligand", "setting": "HCT 116/δOR cells; 2.5 nM", "value": "~ 2 min and 2 min"}, {"measurement": "period of gradual tumor cell internalization", "setting": "HCT 116/δOR cells; after addition of agent", "value": "6 h and ~ 7 h and 7 h"}, {"measurement": "fold of enhancement (FOE) δOR+ tumor relative to δOR− tumor", "setting": "[1]", "value": 5, "unit": "fold"}, {"measurement": "time of clearance from δOR− tumor (nearly pre-injection levels)", "setting": "[2]; 4.5 nmol/kg i.v.", "value": "≤ 6", "unit": "h"}, {"measurement": "time of maximum fluorescence in δOR− tumor", "setting": "[2]; 4.5 nmol/kg i.v.", "value": 15, "unit": "min"}, {"measurement": "time of maximum fluorescence signal in δOR+ tumor", "setting": "[2]; 4.5 nmol/kg i.v.", "value": 3, "unit": "h"}, {"measurement": "time of systemic clearance", "setting": "[2]; 4.5 nmol/kg i.v., based on clearance from negative tumor", "value": "≤ 6", "unit": "h"}, {"measurement": "enhancement in positive tumor relative to negative tumor", "setting": "[2]; 4.5 nmol/kg, from 30 min to 96 h post-administration", "value": "> 3", "unit": "fold"}, {"measurement": "Mean FOE (+ tumor/− tumor)", "setting": "[2]; 4.5 nmol/kg, time 0.15 h", "value": 2.7}, {"measurement": "Mean FOE (+ tumor/− tumor)", "setting": "[2]; 4.5 nmol/kg, time 0.25 h", "value": 2.7}, {"measurement": "Mean FOE (+ tumor/− tumor)", "setting": "[2]; 4.5 nmol/kg, time 0.50 h", "value": 3.2}, {"measurement": "Mean FOE (+ tumor/− tumor)", "setting": "[2]; 4.5 nmol/kg, time 0.75 h", "value": 4.5}, {"measurement": "Mean FOE (+ tumor/− tumor)", "setting": "[2]; 4.5 nmol/kg, time 1 h", "value": 6.5}, {"measurement": "Mean FOE (+ tumor/− tumor)", "setting": "[2]; 4.5 nmol/kg, time 3 h", "value": 9.7}, {"measurement": "Mean FOE (+ tumor/− tumor)", "setting": "[2]; 4.5 nmol/kg, time 6 h", "value": 17.5}, {"measurement": "Mean FOE (+ tumor/− tumor)", "setting": "[2]; 4.5 nmol/kg, time 12 h", "value": 13.5}, {"measurement": "Mean FOE (+ tumor/− tumor)", "setting": "[2]; 4.5 nmol/kg, time 18 h", "value": 26.7}, {"measurement": "Mean FOE (+ tumor/− tumor)", "setting": "[2]; 4.5 nmol/kg, time 24 h", "value": 20.6}, {"measurement": "Mean FOE (+ tumor/− tumor)", "setting": "[2]; 4.5 nmol/kg, time 48 h", "value": 8.9}, {"measurement": "Mean FOE (+ tumor/− tumor)", "setting": "[2]; 4.5 nmol/kg, time 72 h", "value": 10.8}, {"measurement": "Mean FOE (+ tumor/− tumor)", "setting": "[2]; 4.5 nmol/kg, time 96 h", "value": 5.6}, {"measurement": "Mean FOE (+ tumor/− tumor)", "setting": "[2]; 4.5 nmol/kg, time 168 h", "value": 1.8}, {"measurement": "ratio of enhancement in target positive tumors", "setting": "[2]; maintained from 6 h to 24 h post-administration", "value": "approximately 20 fold"}, {"measurement": "Rate of uptake, Slope × 10^7", "setting": "[2]; δOR+ tumor, 0 to 0.75 h", "value": 264, "unit": "Efficiency/h"}, {"measurement": "Rate of clearance, Slope × 10^7", "setting": "[2]; δOR+ tumor, 3 to 96 h", "value": "−1.45", "unit": "Efficiency/h"}, {"measurement": "Rate of uptake, Slope × 10^7", "setting": "[2]; δOR− tumor, 0 to 0.25 h", "value": 211, "unit": "Efficiency/h"}, {"measurement": "Rate of clearance, Slope × 10^7", "setting": "[2]; δOR− tumor, 0.25 to 24 h", "value": "−14.6", "unit": "Efficiency/h"}, {"measurement": "fluorescence signal in heart, lungs, GI tract, spleen and pancreas (ex vivo)", "setting": "[3]", "value": "minimal to no fluorescence signal"}, {"measurement": "time of decrease to pre-injection levels in kidney and liver (ex vivo)", "setting": "[3]; n=5", "value": "≤ 24", "unit": "h"}, {"measurement": "time of highest fluorescence signal in kidney and liver (ex vivo)", "setting": "[3]; n=5", "value": 15, "unit": "min"}, {"measurement": "time of clearance from tumor vasculature", "setting": "[4]; [5]", "value": "≤ 2", "unit": "min"}, {"measurement": "time to peak intensity in tumor vasculature", "setting": "[4]; [5]", "value": "≤ 1", "unit": "min"}, {"measurement": "time of highest fluorescence intensity in negative tumor (intravital)", "setting": "[4]; 45 nmol/kg, HCT 116/RFP DWC tumor", "value": 10, "unit": "min"}, {"measurement": "time of highest fluorescence intensity in positive tumor (intravital)", "setting": "[4]; 45 nmol/kg, HCT 116/δOR DWC tumor", "value": 30, "unit": "min"}, {"measurement": "time of clearance of fluorescence from negative tumor (intravital)", "setting": "[4]; 45 nmol/kg, positive tumor still strong signal", "value": "≤ 24", "unit": "h"}, {"measurement": "Ki", "setting": "δ-opioid receptor", "value": 3, "unit": "nM"}]}
